Laboratory results reported in ChEMBL document CHEMBL1152507, “An extended study of dimeric phenyl tropanes” (Bioorg Med Chem, 2009).

What was measured:
[1] = target: Sodium-dependent dopamine transporter (Homo sapiens, UniProt Q01959); test: Displacement of [125I]methyl 3-(4-iodophenyl)-8-methyl-8-aza-bicyclo[3.2.1]octane-2-carboxylate from human recombinant DAT expressed in african green monkey COS1 cells by liquid scintillation counting; format: cell-based, COS-1
Procedure, shortened: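 Membranes from COS-1 cells stably expressing cloned human transporter; cells scraped, homogenized in ice-cold 150 mM NaCl/50 mM Tris/20 mM EDTA, pelleted at 12,000g, resuspended in PBSCM, stored at -80 °C. 5 µg protein/well incubated with test drug and 0.1–0.25 nM 125I-radioligand for 1 h at 20 °C. Filtered on PEI-presoaked GF/B filters, washed thrice with ice-cold water.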

[2] = target: Sodium-dependent serotonin transporter (Homo sapiens, UniProt P31645); test: Displacement of [125I]methyl 3-(4-iodophenyl)-8-methyl-8-aza-bicyclo[3.2.1]octane-2-carboxylate from human recombinant SERT expressed in african green monkey COS1 cells by liquid scintillation counting; format: cell-based, COS-1
Procedure, shortened: (§1)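 Membranes from COS-1 cells stably expressing cloned human transporter; cells scraped, homogenized in ice-cold 150 mM NaCl/50 mM Tris/20 mM EDTA, pelleted at 12,000g, resuspended in PBSCM, stored at -80 °C. Filtered on PEI-presoaked GF/B filters, washed thrice with ice-cold water.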

[3] = target: Sodium-dependent noradrenaline transporter (Homo sapiens, UniProt P23975); test: Displacement of [125I]methyl 3-(4-iodophenyl)-8-methyl-8-aza-bicyclo[3.2.1]octane-2-carboxylate from human recombinant NET expressed in african green monkey COS1 cells by liquid scintillation counting; format: cell-based, COS-1; procedure, shortened: as §1
[4] = species: Homo sapiens; test: Selectivity ratio of Ki for human SERT to Ki for human DAT
[5] = species: Homo sapiens; test: Selectivity ratio of Ki for human NET to Ki for human DAT

Chain of Sodium-dependent dopamine transporter (Q01959 whole entry): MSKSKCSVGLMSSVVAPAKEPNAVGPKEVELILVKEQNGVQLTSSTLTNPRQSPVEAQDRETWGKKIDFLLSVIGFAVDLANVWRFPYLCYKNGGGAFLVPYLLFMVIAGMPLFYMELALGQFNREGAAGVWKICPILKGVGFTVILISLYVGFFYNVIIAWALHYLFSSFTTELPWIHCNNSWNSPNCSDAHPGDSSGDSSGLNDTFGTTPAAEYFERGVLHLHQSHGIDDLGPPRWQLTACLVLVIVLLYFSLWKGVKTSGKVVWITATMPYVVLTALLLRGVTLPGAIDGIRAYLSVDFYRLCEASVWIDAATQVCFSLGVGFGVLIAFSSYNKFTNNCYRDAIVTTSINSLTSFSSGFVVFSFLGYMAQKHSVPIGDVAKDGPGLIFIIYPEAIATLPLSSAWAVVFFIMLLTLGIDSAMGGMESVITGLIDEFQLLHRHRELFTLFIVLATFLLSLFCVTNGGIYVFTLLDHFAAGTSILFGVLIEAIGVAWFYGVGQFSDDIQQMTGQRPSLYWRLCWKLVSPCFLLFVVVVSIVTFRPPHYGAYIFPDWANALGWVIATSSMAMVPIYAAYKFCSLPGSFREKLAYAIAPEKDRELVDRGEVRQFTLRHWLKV
Chain of Sodium-dependent serotonin transporter (P31645 whole entry): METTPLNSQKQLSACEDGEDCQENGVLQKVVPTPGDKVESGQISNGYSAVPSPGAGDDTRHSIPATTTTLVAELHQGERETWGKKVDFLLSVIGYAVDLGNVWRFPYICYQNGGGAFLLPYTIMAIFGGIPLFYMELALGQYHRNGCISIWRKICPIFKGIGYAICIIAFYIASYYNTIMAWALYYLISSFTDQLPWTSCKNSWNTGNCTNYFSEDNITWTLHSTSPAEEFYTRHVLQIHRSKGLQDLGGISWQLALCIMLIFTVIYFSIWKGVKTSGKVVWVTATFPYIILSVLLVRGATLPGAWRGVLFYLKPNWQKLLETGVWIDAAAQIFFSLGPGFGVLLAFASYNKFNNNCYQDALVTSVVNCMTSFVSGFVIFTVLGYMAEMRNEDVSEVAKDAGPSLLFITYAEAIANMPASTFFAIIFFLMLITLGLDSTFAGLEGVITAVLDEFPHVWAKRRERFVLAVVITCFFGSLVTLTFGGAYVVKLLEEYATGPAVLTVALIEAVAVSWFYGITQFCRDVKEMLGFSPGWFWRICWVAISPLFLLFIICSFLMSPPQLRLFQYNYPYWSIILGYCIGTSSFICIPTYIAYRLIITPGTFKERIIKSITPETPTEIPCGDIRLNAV
Chain of Sodium-dependent noradrenaline transporter (P23975 whole entry): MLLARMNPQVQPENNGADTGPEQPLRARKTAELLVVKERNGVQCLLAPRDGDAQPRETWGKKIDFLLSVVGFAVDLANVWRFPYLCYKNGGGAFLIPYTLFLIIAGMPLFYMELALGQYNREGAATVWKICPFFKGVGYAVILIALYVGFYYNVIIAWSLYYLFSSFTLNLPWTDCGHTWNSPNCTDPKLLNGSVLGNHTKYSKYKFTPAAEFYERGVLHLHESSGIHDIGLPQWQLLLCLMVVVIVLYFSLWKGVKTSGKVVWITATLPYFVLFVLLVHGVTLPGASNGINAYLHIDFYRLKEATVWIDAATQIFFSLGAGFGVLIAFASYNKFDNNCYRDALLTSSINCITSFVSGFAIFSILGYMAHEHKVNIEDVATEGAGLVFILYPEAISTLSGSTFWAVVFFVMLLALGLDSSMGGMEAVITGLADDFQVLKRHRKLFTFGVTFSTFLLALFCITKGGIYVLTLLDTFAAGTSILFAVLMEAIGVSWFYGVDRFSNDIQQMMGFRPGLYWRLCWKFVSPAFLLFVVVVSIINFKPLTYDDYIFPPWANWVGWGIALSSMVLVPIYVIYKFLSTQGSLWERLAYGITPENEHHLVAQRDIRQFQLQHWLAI

Row | SMILES | Ki [1] [nM] | Ki [2] [nM] | Ki [3] [nM] | Ratio Ki [4] | Ratio Ki [5]
1 | CN1C2CCC1[C@@H](C(=O)NCCCCCCNC(=O)[C@H]1C3CCC(C[C@@H]1c1ccc(-c4ccsc4)cc1)N3C)[C@@H](c1ccc(-c3ccsc3)cc1)C2 | 540 | 2100 | 2200 | 4 | 4
2 | CN1C2CCC1[C@@H](C(=O)OCc1cn(CCCCCCOC(=O)[C@H]3C4CCC(C[C@@H]3c3ccc(Cl)cc3)N4C)nn1)[C@@H](c1ccc(Cl)cc1)C2 (stereo partly specified) | 1 | 0.86 | 8.5 | 0.86 | 8.5
3 | CN1C2CCC1[C@@H](C(=O)Nc1ccc(NC(=O)[C@H]3C4CCC(C[C@@H]3c3ccc(Cl)cc3)N4C)cc1)[C@@H](c1ccc(Cl)cc1)C2 | 690 | 3200 | 5400 | 4.6 | 7.8
4 | CN1C2CCC1[C@@H](C(=O)NCCCCCCCCNC(=O)[C@H]1C3CCC(C[C@@H]1c1ccc(-c4ccsc4)cc1)N3C)[C@@H](c1ccc(-c3ccsc3)cc1)C2 | 690 | 470 | 1700 | 0.68 | 2.4
5 | CN1C2CCC1[C@@H](C(=O)NCc1ccc(CCNC(=O)[C@H]3C4CCC(C[C@@H]3c3ccc(-c5ccsc5)cc3)N4C)cc1)[C@@H](c1ccc(-c3ccsc3)cc1)C2 (stereo partly specified) | 160 | 62 | 1300 | 0.38 | 8.2
6 | CN1C2CCC1[C@@H](C(=O)NCc1ccc(CNC(=O)[C@H]3C4CCC(C[C@@H]3c3ccc(-c5ccsc5)cc3)N4C)cc1)[C@@H](c1ccc(-c3ccsc3)cc1)C2 | 93 | 160 | 620 | 1.7 | 6.7
7 | CN1C2CCC1[C@@H](C(=O)Nc1ccc(CNC(=O)[C@H]3C4CCC(C[C@@H]3c3ccc(-c5ccsc5)cc3)N4C)cc1)[C@@H](c1ccc(-c3ccsc3)cc1)C2 (stereo partly specified) | 800 | 730 | 2700 | 0.92 | 3.4
8 | CN1C2CCC1[C@@H](C(=O)NCCCCCCCCCCNC(=O)[C@H]1C3CCC(C[C@@H]1c1ccc(-c4ccsc4)cc1)N3C)[C@@H](c1ccc(-c3ccsc3)cc1)C2 | 350 | 250 | 1500 | 0.72 | 4.4
9 | CN1C2CCC1[C@@H](C(=O)NCc1cccc(CNC(=O)[C@H]3C4CCC(C[C@@H]3c3ccc(-c5ccsc5)cc3)N4C)c1)[C@@H](c1ccc(-c3ccsc3)cc1)C2 | 230 | 860 | 1200 | 3.7 | 5.1
10 | CN1C2CCC1[C@@H](C(=O)OCc1cn(CCCCCCCOC(=O)[C@H]3C4CCC(C[C@@H]3c3ccc(Cl)cc3)N4C)nn1)[C@@H](c1ccc(Cl)cc1)C2 (stereo partly specified) | 3.9 | 3.5 | 20 | 0.89 | 5.1
11 | CN1C2CCC1[C@@H](C(=O)Nc1ccc(CNC(=O)[C@H]3C4CCC(C[C@@H]3c3ccc(Cl)cc3)N4C)cc1)[C@@H](c1ccc(Cl)cc1)C2 (stereo partly specified) | 21 | 1500 | 810 | 74 | 39
12 | CN1C2CCC1[C@@H](C(=O)Nc1ccc(CCNC(=O)[C@H]3C4CCC(C[C@@H]3c3ccc(Cl)cc3)N4C)cc1)[C@@H](c1ccc(Cl)cc1)C2 (stereo partly specified) | 6.6 | 2600 | 180 | 390 | 27
13 | CN1C2CCC1[C@@H](C(=O)N[C@H]1CC[C@H](NC(=O)[C@H]3C4CCC(C[C@@H]3c3ccc(Cl)cc3)N4C)CC1)[C@@H](c1ccc(Cl)cc1)C2 | 890 | 4000 | 4900 | 4.6 | 5.5
14 | CN1C2CCC1[C@@H](C(=O)NCc1ccc(CCNC(=O)[C@H]3C4CCC(C[C@@H]3c3ccc(Cl)cc3)N4C)cc1)[C@@H](c1ccc(Cl)cc1)C2 (stereo partly specified) | 20 | 65 | 100 | 3.3 | 5.2
15 | COC(=O)[C@@H]1C2CCC(C[C@@H]1c1ccc(-c3ccsc3)cc1)N2C (stereo partly specified) | 2.5 | 0.58 | 26 | 0.24 | 10
16 | CN1C2CCC1[C@@H](C(=O)OCc1cn(CCOC(=O)[C@H]3C4CCC(C[C@@H]3c3ccc(Cl)cc3)N4C)nn1)[C@@H](c1ccc(Cl)cc1)C2 (stereo partly specified) | 16 | 27 | 120 | 1.6 | 7.3
17 | COC(=O)[C@@H]1C2CCC(C[C@@H]1c1ccc(Cl)cc1)N2C (stereo partly specified) | 2.7 | – | – | – | –
18 | CN1C2CCC1[C@@H](C(=O)OCCCCCn1ccnn1)[C@@H](c1ccc(Cl)cc1)C2 (stereo partly specified) | 5.5 | 20 | 380 | 3.6 | 69
19 | CN1C2CCC1[C@@H](C(=O)Nc1ccc(CCNC(=O)[C@H]3C4CCC(C[C@@H]3c3ccc(-c5ccsc5)cc3)N4C)cc1)[C@@H](c1ccc(-c3ccsc3)cc1)C2 (stereo partly specified) | 710 | 340 | 3300 | 0.48 | 4.6
20 | CN1C2CCC1[C@@H](C(=O)NCCC1CCN(C(=O)[C@H]3C4CCC(C[C@@H]3c3ccc(Cl)cc3)N4C)CC1)[C@@H](c1ccc(Cl)cc1)C2 (stereo partly specified) | 180 | 2500 | 440 | 14 | 2.5
21 | CN1C2CCC1[C@@H](C(=O)N[C@H]1CC[C@H](NC(=O)[C@H]3C4CCC(C[C@@H]3c3ccc(-c5ccsc5)cc3)N4C)CC1)[C@@H](c1ccc(-c3ccsc3)cc1)C2 | 1300 | 810 | 5000 | 0.62 | 3.8
22 | CN1C2CCC1[C@@H](C(=O)Nc1ccc(NC(=O)[C@H]3C4CCC(C[C@@H]3c3ccc(-c5ccsc5)cc3)N4C)cc1)[C@@H](c1ccc(-c3ccsc3)cc1)C2 | 210 | 270 | 1900 | 1.3 | 9.4
23 | COC(=O)[C@@H]1C2CCC(C[C@@H]1c1ccc(I)cc1)N2C (stereo partly specified) | 3.9 | 4.2 | 19 | 1.1 | 4.9
